Consider six compounds from ChEMBL document CHEMBL1153034, “Antileishmaniasis activity of flavonoids from Consolida oliveriana” (J Nat Prod, 2009).

The subject of one series is J774.2. The series is described as follows: Cytotoxicity against BALB/c mouse J774.2 cells after 72 hrs by trypan blue assay. The format is cell-based. In a few lines: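 J774.2 macrophages in MEM with 10% inactivated FBS, pH 7.2, seeded at 10⁵ cells/mL, 2 days at 37 °C in 5% CO₂. Fresh medium with compound at 100, 50, 25, 10 and 1 µM, 72 h. Dead cells counted by trypan blue (0.1% in phosphate buffer); viability relative to control. IC50 by linear regression of K_c values.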

The test system of series [1] is Leishmania braziliensis. In words: Antileishmanial activity against extracellular Leishmania braziliensis promastigotes after 72 hrs. The class given is functional, organism-based. In a few lines: (§1)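 Promastigotes grown in MTL medium plus 10% inactivated FBS, air atmosphere, 28 °C. Compounds at 100, 50, 25, 10 and 1 µM, DMSO 0.1%. Parasites counted in a Neubauer hemocytometer at 24, 48 and 72 h. Average of three separate determinations.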

For series [2], the system named is Leishmania peruviana. The series is described as follows: Antileishmanial activity against extracellular Leishmania peruviana promastigotes after 72 hrs. The format is functional, organism-based. In a few lines: as §1
The nature of series [3]: Ratio of compound IC50 to pentostam IC50 for BALB/c mouse J774.2 cells. The format is ADME, cell-based. The conditions noted are these: read-out: Ratio IC50.
A short description of series [4]: Ratio of compound IC50 to glucatim IC50 for BALB/c mouse J774.2 cells. As to conditions: read-out: Ratio IC50. The class given is ADME, cell-based.
Series [5] concerns Leishmania peruviana. The series is described as follows: Antileishmanial activity against Leishmania peruviana assessed as induction of death of parasite with distortion of parasite body at IC25 after 96 hrs by transmission electron microscopy. The format is functional, organism-based. The method in brief: (§2)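 L. (V.) peruviana MHOM/PE/1984/LC26 or L. (V.) braziliensis MHOM/BR/1975/M2904 promastigotes at 5 × 10⁶ cells/mL in MTL medium plus 10% inactivated FBS, in air at 28 °C, with drug at IC25 for 96 h. Pellets were PBS-washed, fixed 2 h at 4 °C in 2% (v/v) p-formaldehyde-glutaraldehyde in 0.05 M cacodylate (pH 7.4), and examined by TEM against untreated parasites.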

Series [6] deals with Leishmania braziliensis. In words: Antileishmanial activity against intracellular Leishmania braziliensis amastigotes after 72 hrs by Giemsa staining. The format is functional, organism-based.
In series [7] the test system is Leishmania peruviana. In words: Antileishmanial activity against Leishmania peruviana assessed as abundance of morphologically altered glycosomes at IC25 after 96 hrs by transmission electron microscopy. The format is functional, organism-based.
For series [8], the system named is Leishmania peruviana. In words: Inhibition of acetate catabolite excretion in Leishmania peruviana promastigotes at IC25 after 96 hrs by NMR spectroscopy. The class given is functional. In a few lines:
(§3)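 Promastigotes of L. (V.) peruviana or L. (V.) braziliensis in MTL medium (initial 5 × 10⁵ cells/mL) received drug at IC25; controls were untreated. After 96 h at 28 °C, cells were spun down at 1500 rpm for 10 min. Excreted end metabolites in the cell-free medium were identified by ¹H NMR and compared with fresh medium and untreated cultures.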

Series [9] relates to Leishmania peruviana. The series is described as follows: Effect on pyruvate catabolite excretion in Leishmania peruviana promastigotes at IC25 after 96 hrs by NMR spectroscopy. The format is functional, organism-based. The method in brief: as §3
The test system of series [10] is Leishmania peruviana. The series is described as follows: Inhibition of succinate catabolite excretion in Leishmania peruviana promastigotes at IC25 after 96 hrs by NMR spectroscopy. The format is functional. In a few lines:
as §3

In series [11] the test system is Leishmania peruviana. In words: Antileishmanial activity against intracellular Leishmania peruviana amastigotes after 10 days by Giemsa staining.
The subject of series [12] is Leishmania peruviana. The series is described as follows: Antileishmanial activity against Leishmania peruviana in BALB/c mouse J774.2 cells assessed as reduction of morphological conversion to parasite amastigote number per cell measured on day 10 by Giemsa staining relative to control. The class given is functional. More on the design: scale not given: the % may be the effect or the level left.

The subject of series [13] is Leishmania peruviana. The series is described as follows: Effect on glycerol catabolite excretion in Leishmania peruviana promastigotes at IC25 after 96 hrs by NMR spectroscopy. The format is functional, organism-based. The method in brief: as §3
For series [14], the system named is Leishmania peruviana. The series is described as follows: Antileishmanial activity against Leishmania peruviana infected in BALB/c mouse J774.2 cells assessed as decrease in parasite infection rate measured on day 10 relative to control. The class given is functional. Details: scale not given: the % may be the effect or the level left.
Series [15] concerns Leishmania peruviana. The series is described as follows: Antileishmanial activity against Leishmania peruviana assessed as disruption of parasite cytoplasm at IC25 after 96 hrs by transmission electron microscopy. The format is functional, organism-based. In a few lines: as §2
The test system of series [16] is Leishmania peruviana. In words: Increase in L-alanine catabolite excretion in Leishmania peruviana promastigotes at IC25 after 96 hrs by NMR spectroscopy. The format is functional, organism-based. In a few lines:
as §3

Where [17] appears, read: Mus musculus, BALB/c, J774.2, 72 h.

Active and inactive are the calls of the source. No cut-off for these calls is given here.

As for `O=c1c(O)c(-c2ccc(O)cc2)oc2cc(O)cc(O)c12` [KAEMPFEROL], the IC50 was found to be 53.7 µM with J774.2 (setting [17]); 53.6 µM in the series with Leishmania braziliensis [1] (Leishmania braziliensis, 72 h); 71.3 µM in the series with Leishmania peruviana [2] (Leishmania peruviana, 72 h).

On to MEGLUMINE ANTIMONATE, for which the IC50 with J774.2 (j774.2) turned out to be 15.2 µM; in the series with Leishmania braziliensis [1], 25.6 µM; in the series on Leishmania peruviana [2], 15.3 µM.

Regarding `O=c1c(O[C@@H]2O[C@H](CO)[C@H](O)[C@H](O)[C@H]2O)c(-c2ccc(O)cc2)oc2cc(O)cc(O)c12` [TRIFOLIN], the IC50 came to 161 µM with J774.2 (setting [17]); 52.5 µM with Leishmania braziliensis [1] (Leishmania braziliensis, 72 h); 53.3 µM in the series on Leishmania peruviana [2] (Leishmania peruviana, 72 h).

As to `CC(=O)Oc1cc(OC(C)=O)c2c(=O)c(OC(C)=O)c(-c3ccc(OC(C)=O)c(OC(C)=O)c3)oc2c1`, the IC50 in the series with J774.2 (setting [17]) amounted to 109 µM; in the series on Leishmania braziliensis [1] (Leishmania braziliensis, 72 h) it was 46.8 µM; with Leishmania peruviana [2] (Leishmania peruviana, 72 h), 11.2 µM. The selectivity ratio in [3] and in [4] was 10 throughout. Also, the result in the series on Leishmania peruviana [5], with Leishmania braziliensis [6], in the series with Leishmania peruviana [7], in the series with Leishmania peruviana [9], in the series with Leishmania peruviana [11] and with Leishmania peruviana [13] was Active. Moreover, the outcome in the series with Leishmania peruviana [15] and in the series on Leishmania peruviana [16] was Active. Further, the “inhibition (INH)” value with Leishmania peruviana [8] and in the series on Leishmania peruviana [10] was 30% each time. The Activity in the series on Leishmania peruviana [12] stood at 72%; in the series with Leishmania peruviana [14], 40%.

Turning to `CC(=O)OC[C@H]1O[C@@H](Oc2c(-c3ccc(O)c(O)c3)oc3cc(O)cc(O)c3c2=O)[C@H](O)[C@@H](O)[C@H]1O`, the concentration for half-maximal inhibition (IC50) is 61.3 µM with J774.2 (setting [17]); 51.6 µM in the series on Leishmania braziliensis [1] (Leishmania braziliensis, 72 h); 87 µM in the series with Leishmania peruviana [2] (Leishmania peruviana, 72 h).

On to `O=c1c(O)c(-c2ccc(O)c(O)c2)oc2cc(O)cc(O)c12` [QUERCETIN], for which the 50% inhibitory concentration (IC50) in the series on J774.2 (setting [17]) amounted to 125 µM; with Leishmania braziliensis [1] (Leishmania braziliensis, 72 h) it was 30.5 µM; in the series on Leishmania peruviana [2] (Leishmania peruviana, 72 h), 60 µM.

A word on the IC50: it is the point on the concentration scale where inhibition reaches its midpoint.
